# Hits are enriched below; roughly 5.9% of the tested compounds scored in any of these assays.
# T cruzi growth-1: blocks T. cruzi growth in NIH3T3 culture; T. cruzi beta-gal in NIH3T3, GalScreen luminescence, 90 h; inhibition, % at 8.34 µM; 77,000 compounds, 5.9% hits;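 active = mean inhibition above about 93%, with at least 55% of replicates each passing it, limit read from the data, passing the limit was not always enough; inconclusive = only one of those two conditions holds; inactive = neither condition holds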
# GASC1 inh: blocks human GASC-1 (KDM4C) demethylase activity. Q9H3R0. GST-KDM4C 2-372, H3K9me3 peptide, LANCE TR-FRET. inhibition, % at 12.5 µM. 96,000 compounds, 0.15% hits;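 active = mean replicate inhibition above about 25%, with at least 55% of replicates also reaching it, limit read from the data, passing the limit was not always enough; inconclusive = only one of those two conditions met; inactive = neither condition met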
#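 material = GST-tagged GASC-1 (JMJD2C) catalytic fragment, aa 2-372 | amount = enzyme final amount 10 nM | medium = HEPES buffer, pH 7.5, plus ascorbate | also added = H3K9me3 peptide substrate, Fe(II), 2-oxoglutarate | dosing = single dose | times = 30 min demethylation and 1 h detection at room temperature | detection = LANCE TR-FRET | read-out basis = Fall in 671/618 emission ratio as inhibition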
# Pf Dd2 inh: P. falciparum Dd2 growth inhibition. activity change, % at 10 µM. 94,000 compounds, 2.3% hits. SYBR Green, 72 h; hits give low values. AID 1159554; in the data active = activity change below about -80%; inconclusive = no clear call, values can overlap the other calls
# IDH1 mut inh: inhibitors of human IDH1 R132H | O75874 | inhibition, % at 10 µM | IDH1 R132H reductase, diaphorase/resazurin fluorescence, 60 min | 70,000 compounds, 0.18% hits; in the data active = inhibition above about 34%; inconclusive = no clear call, values can overlap the other calls; inactive = below about 11%;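 also: 0% = DMSO and 100% = no enzyme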
# Target sequence (O75874 whole entry R132H): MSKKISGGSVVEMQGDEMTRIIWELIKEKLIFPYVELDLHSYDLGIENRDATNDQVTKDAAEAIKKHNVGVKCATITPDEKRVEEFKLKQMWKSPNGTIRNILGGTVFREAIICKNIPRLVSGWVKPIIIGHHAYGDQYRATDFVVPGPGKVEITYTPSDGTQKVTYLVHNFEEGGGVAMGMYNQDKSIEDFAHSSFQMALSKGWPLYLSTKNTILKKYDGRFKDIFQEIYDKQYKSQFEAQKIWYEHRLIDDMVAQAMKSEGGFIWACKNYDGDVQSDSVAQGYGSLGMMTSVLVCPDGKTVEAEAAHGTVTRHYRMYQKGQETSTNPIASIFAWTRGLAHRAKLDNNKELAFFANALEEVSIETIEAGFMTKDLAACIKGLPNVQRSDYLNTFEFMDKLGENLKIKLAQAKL
# T cruzi growth-2: blocks T. cruzi growth in NIH3T3 host cells; 5,600 compounds, 72% hits; T. cruzi beta-gal in NIH3T3, GalScreen luminescence, 90 h; inhibition, % at 8.35 µM; shares compounds with T cruzi growth-1;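 active = mean replicate inhibition above about 95% and at least 55% of replicates individually reaching it, limit read from the data; inconclusive = only one of the two criteria is met; inactive = neither criterion is met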
# T cruzi growth-3: Trypanosoma cruzi proliferation inhibition; shares compounds with T cruzi growth-1; T. cruzi beta-gal in NIH3T3, GalScreen luminescence, 90 h; inhibition, % at 2.09 µM; 5,600 compounds, 21% hits;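 active = mean inhibition above about 95%, with at least 55% of replicates also reaching it, limit read from the data; inconclusive = meets just one of the two conditions; inactive = meets neither condition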;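 also: plate controls were neutral control median for no effect and positive control median for full effect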
# 3T3 cytotox: cytotoxicity in mouse NIH/3T3 fibroblasts | 5,600 compounds, 14% hits | cytotoxicity (signal decrease), % at 8.35 µM | shares compounds with T cruzi growth-1 | NIH/3T3 viability, CellTiter-Glo ATP luminescence, 90 h;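 active = mean signal decrease across replicates above about 35% based on untreated-well scatter, with enough replicates individually passing, limit read from the data; inconclusive = no rule stated though some were filed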;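 also: 0% = median of neutral control wells and 100% = median of positive control wells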
# NIH3T3 tox 2: NIH/3T3 (mouse) viability loss. inhibition, % at 24.9 µM. 5,600 compounds, 56% hits. shares compounds with T cruzi growth-1. NIH/3T3 viability, CellTiter-Glo ATP luminescence, 90 h;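 active = mean loss of cell viability signal at or above a set limit, and enough replicates individually reaching it; inconclusive = meets only the mean limit or only the replicate share; inactive = meets neither condition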;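 also: 0% = median of neutral control wells and 100% = median of positive control wells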
# * marks the source's active call; other numbers are inactive results; u = inconclusive; x = no result shown; ! = not active in a repeat.
SMILES,T cruzi growth-1,GASC1 inh,Pf Dd2 inh,IDH1 mut inh,T cruzi growth-2,T cruzi growth-3,3T3 cytotox,NIH3T3 tox 2
C[C@H]1CCCCO[C@H](CN(C)C(=O)Nc2ccc(C(F)(F)F)cc2)[C@@H](C)CN([C@@H](C)CO)C(=O)c2cc(NS(C)(=O)=O)ccc2O1,97*,-1,-45,1,113*,35,12,51*
COc1ccc(NC(=O)N(C)C[C@@H]2OCCCC[C@H](C)Oc3ccc(NC(=O)Nc4ccc(F)cc4)cc3C(=O)N([C@@H](C)CO)C[C@@H]2C)cc1,101*,-3,-11,x,107*,39,15,0
CC(C)NC(=O)N[C@H]1CC[C@@H](CCNS(=O)(=O)Cc2ccccc2)O[C@H]1CO,-9,3,-29,0,x,x,x,x
C[C@H](CO)N1C[C@H](C)[C@H](CN(C)Cc2ccccc2)Oc2ncc(/C=C/c3ccccc3)cc2C1=O,120*!,0,-70,0,117*,91,37*,102*
CCCC#Cc1ccc2c(c1)O[C@H](CN(C)C(=O)c1ccncc1)[C@H](C)CN([C@@H](C)CO)S2(=O)=O,84,3,-14,0,x,x,x,x
O=C(c1ccncc1)N1CCCCN2[C@H](CO)[C@H](c3ccc(C#Cc4ccccn4)cc3)[C@@H]2C1,33,0,-7,x,x,x,x,x
C[C@H](CO)N1C[C@H](C)[C@@H](CN(C)Cc2ccc(-c3ccccc3)cc2)Oc2ncc(C#CCN(C)C)cc2C1=O,u,5,x,x,108*,82,33,104*
C[C@@H]1CN([C@@H](C)CO)C(=O)c2c(c3ccccc3n2C)-c2ccccc2CO[C@@H]1CN(C)Cc1cccnc1,135*,2,-54,6,99*,13,19,69*
Cc1ccccc1-c1ccc([C@@H]2[C@H]3CN(C(=O)Nc4ccc(F)cc4)CCCCN3[C@H]2CO)cc1,107*,-1,11,x,90,105*,u,106*
CC(C)CC#Cc1ccc2c(c1)O[C@H](CN(C)C(=O)Nc1ccccc1F)[C@H](C)CN([C@@H](C)CO)S2(=O)=O,51,7,-27,0,x,x,x,x
COc1ccc(S(=O)(=O)N(C)C[C@@H]2Oc3c(NC(=O)Nc4cccc5ccccc45)cccc3C(=O)N([C@@H](C)CO)C[C@H]2C)cc1,x,-1,x,2,x,x,x,x
O=C(Nc1ccccc1)N1CCCCN2[C@@H](CO)[C@H](c3ccc(C#CC4CC4)cc3)[C@@H]2C1,108*,-1,-18,x,89,70,u,103*
CN(CC(=O)Nc1ccccc1Cl)S(=O)(=O)c1ccc2ccccc2c1,x,x,x,0,x,x,x,x
COCC(=O)NC[C@H]1[C@H](c2ccc(C3=CCCC3)cc2)[C@H](CO)N1C(C)=O,u,2,12,x,-7,0,-21,-23
CNC[C@H]1Oc2ccc(NC(=O)Nc3ccc(OC)cc3)cc2C(=O)N([C@@H](C)CO)C[C@H]1C,23,9,10,2,x,x,x,x
COc1ccc(CN(C)C[C@H]2OCCCC[C@H](C)Oc3ccc(NC(=O)Nc4ccc(C(F)(F)F)cc4)cc3C(=O)N([C@@H](C)CO)C[C@H]2C)cc1,59,x,-75,x,x,x,x,x
COc1ccccc1-c1ccc2c(c1)O[C@@H](CN(C)C(=O)Nc1ccccc1)[C@@H](C)CN([C@H](C)CO)S2(=O)=O,50,0,-41,0,x,x,x,x
C[C@@H]1CCCCO[C@@H](CN(C)CC2CCCCC2)[C@H](C)CN([C@H](C)CO)C(=O)c2cc(NC(=O)Nc3ccc(F)cc3)ccc2O1,105*,0,-90*,2,95*,112*,21,102*
CCC(=O)N1Cc2cc(C(=O)N3CCN(C)CC3)nc(-c3cccc(-c4cccnc4)c3)c2[C@@H]1CCO,x,-2,19,x,x,x,x,x
COc1ccc(S(=O)(=O)N(C)C[C@H]2Oc3cc(C#CC4CC4)ccc3S(=O)(=O)N([C@@H](C)CO)C[C@@H]2C)cc1,102*,1,-73,1,97*,91,53*,67*
C[C@H]1CN([C@@H](C)CO)S(=O)(=O)c2ccc(C3=CCCCC3)cc2O[C@H]1CN(C)S(=O)(=O)c1ccc(F)cc1,125*,-2,-83*,x,109*,105*,-10,50*
C[C@@H]1CCCCO[C@H](CN(C)CC2CCCCC2)[C@H](C)CN([C@@H](C)CO)C(=O)c2cc(NS(C)(=O)=O)ccc2O1,-42,1,x,2,x,x,x,x
CN(C)CCCNC(=O)C[C@H]1CC[C@@H]2[C@H](COC[C@H](O)CN2Cc2cc(F)cc(F)c2)O1,-2,0,-7,x,x,x,x,x
CN1C(=O)c2cc(NC(=O)c3cc(F)cc(F)c3)ccc2OC[C@H]2O[C@H](CC(=O)O)CC[C@@H]21,36,0,-14,x,x,x,x,x
C[C@@H]1CN([C@@H](C)CO)C(=O)c2cccc(NC(=O)C3CCOCC3)c2O[C@H]1CN(C)C(=O)Nc1ccc(C(F)(F)F)cc1,99*,-1,9,2,-42,17,4,29*
SMILES,T cruzi growth-1,GASC1 inh,Pf Dd2 inh,IDH1 mut inh,T cruzi growth-2,T cruzi growth-3,3T3 cytotox,NIH3T3 tox 2
C[C@@H]1CN([C@@H](C)CO)C(=O)c2cc(NC(=O)Nc3ccc(F)cc3)ccc2O[C@@H](C)CCCCO[C@H]1CN(C)S(=O)(=O)c1cccs1,56,0,-70,-1,x,x,x,x
Cc1cccc(S(=O)(=O)N(C)C[C@@H]2OCc3ccccc3-c3c(n(C)c4ccccc34)C(=O)N([C@H](C)CO)C[C@@H]2C)c1,u,-4,-86*,x,99*,106*,25,78*
C[C@@H]1CN([C@H](C)CO)C(=O)c2cccc(NC(=O)Nc3ccc(C(F)(F)F)cc3)c2O[C@@H]1CN(C)Cc1ccccc1,34,-2,-15,x,x,x,x,x
O=C(NCC[C@H]1CC[C@H](NS(=O)(=O)c2ccc(F)cc2)[C@H](CO)O1)c1ccc2c(c1)OCO2,12,-2,0,0,x,x,x,x
O=C(C[C@@H]1CC[C@@H]2[C@H](COC[C@@H](O)CN2Cc2ccc(Oc3ccccc3)cc2)O1)N1CCN(c2ccccc2)CC1,96*,-1,-71,x,98*,67,11,32*
CC(C)(C)[S@](=O)N1Cc2cc(C(=O)N[C@H]3CCN(Cc4ccccc4)C3)nc(-c3cccc(-c4ccncc4)c3)c2[C@@H]1CCO,x,-1,-78,x,x,x,x,x
COc1ccccc1-c1ccc2c(c1)O[C@H](CN(C)S(=O)(=O)c1ccc(C)cc1)[C@@H](C)CN([C@@H](C)CO)S2(=O)=O,126*,-2,-74,4,104*,66,39*,36*
